“Also recorded” adds a separate entry of the source. Where two headings read alike, the source gives them in different places.
Experiments:
ATP translocases = settings: cited from earlier work
[1] = tested on: wild-type C. trachomatis L2; test: Progeny assay; assay type: cell-based, Chlamydia trachomatis; settings: L929 cells; BKA 0.25 μM, HQNO 1 μM; 36 hpi then passaged
Method in brief: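 L929 cells were infected with C. trachomatis L2 wild-type or RsbU* strains, with BKA (0.25 μM) and HQNO (1 μM) added at infection where indicated. At 36 hpi, wells were either fixed and stained with MicroTrack reagent, or water-lysed and passaged onto fresh host monolayers, then fixed and stained 36 h later. IFUs were counted, and fold change was taken as post-passage IFUs relative to first-36 h IFUs.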

[2] = tested on: wild-type Chlamydia trachomatis L2; test: Growth curves with chemical inhibitors; assay type: cell-based; settings: L929 cells; HQNO 1 μM, BKA 0.25 μM added at infection; 0-72 hpi
RsbU* mutant = test: Immunofluorescence microscopy of infected L929 cells, RsbU* mutant; assay type: cell-based, Chlamydia trachomatis; settings: 24 and 72 hours
Method in brief: (§1)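 L929 monolayers were grown to confluency on slides and infected with wild-type C. trachomatis L2 or RsbU* mutant. HQNO or BKA was added immediately after infection where indicated. At 24 and 72 hpi, cells were fixed in 100% methanol (10 min, RT), washed with HBSS then PBS, and stained with MicroTrack reagent (1:40 in PBS, 1 h 50 min, RT). Nuclei were stained with DAPI (10 min, RT, dark) and samples mounted in antifade. Imaging was by spinning-disk confocal at 150X, 7 Z-stacks, maximum projection.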

[3] = tested on: wild-type C. trachomatis L2; test: Immunofluorescence microscopy of infected L929 cells, wild-type; assay type: cell-based, Chlamydia trachomatis
Method in brief: as §1

[4] = tested on: sodium-dependent NADH dehydrogenase; settings: low concentrations (1 μM); cited from earlier work
[5] = tested on: RsbU* mutant strain of C. trachomatis L2; test: Growth curves with chemical inhibitors; assay type: cell-based, Chlamydia trachomatis; settings: L929 cells; HQNO 1 μM added at infection
RsbU45–313 K140A/R134A = target: T1, RsbU45–313 K140A/R134A (Chlamydia trachomatis, UniProt A0A0H3MDU0, K140A/R134A); test: Surface plasmon resonance, K140A/R134A variant; assay type: binding; settings: read-out: KD (estimated, steady state affinity), SPR, PBS
T1 sequence (A0A0H3MDU0 45-313 R134A/K140A): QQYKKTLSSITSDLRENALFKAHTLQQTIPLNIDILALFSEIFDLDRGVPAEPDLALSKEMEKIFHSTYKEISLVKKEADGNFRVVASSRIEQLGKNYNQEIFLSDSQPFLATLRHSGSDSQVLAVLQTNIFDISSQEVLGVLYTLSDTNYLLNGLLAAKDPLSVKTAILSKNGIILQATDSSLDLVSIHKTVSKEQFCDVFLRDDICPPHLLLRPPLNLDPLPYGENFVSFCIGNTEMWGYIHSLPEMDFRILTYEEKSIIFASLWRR

RsbU45–313 [6] = target: T2, RsbU45–313 (Chlamydia trachomatis, UniProt A0A0H3MDU0); test: biochemical; assay type: binding
RsbU45–313 Q137A = target: T3, RsbU45–313 Q137A (Chlamydia trachomatis, UniProt A0A0H3MDU0, Q137A); test: Surface plasmon resonance, Q137A variant; assay type: binding; settings: read-out: KD (estimated, steady state affinity), SPR, PBS
T3 sequence (A0A0H3MDU0 45-313 Q137A): T1 sequence (A0A0H3MDU0 45-313 R134A/K140A)

WT RsbU45–313 = WT RsbU45–313 (Chlamydia trachomatis, UniProt A0A0H3MDU0); assay type: binding; settings: for SPR dose-dependent binding curves: Figure S3; for binding in initial SPR screening: ligands at 100 μM and 1 mM
RsbU45–313 R134A = target: T4, RsbU45–313 R134A (Chlamydia trachomatis, UniProt A0A0H3MDU0, R134A); test: Surface plasmon resonance, R134A variant; assay type: binding; settings: read-out: KD (estimated, steady state affinity), SPR, PBS
T4 sequence (A0A0H3MDU0 45-313 R134A): T1 sequence (A0A0H3MDU0 45-313 R134A/K140A)

RsbU45–313 [7] = target: T2, RsbU45–313; test: Differential scanning fluorimetry; assay type: binding
RsbU45–313 K140A = target: T5, RsbU45–313 K140A (Chlamydia trachomatis, UniProt A0A0H3MDU0, K140A); test: Surface plasmon resonance, K140A variant; assay type: binding; settings: read-out: KD (estimated, steady state affinity), SPR, PBS
T5 sequence (A0A0H3MDU0 45-313 K140A): T1 sequence (A0A0H3MDU0 45-313 R134A/K140A)

[8] = 5 mM and 10 mM ligand, 10 μM RsbU45–313

## CO[C@H](C/C=C\C=C\CC/C=C/C[C@H](C)/C=C/C(=C\C(=O)O)CC(=O)O)/C(C)=C\C=C(/C)C(=O)O [BKA, bongkrekic acid]
ATP translocases
  inhibition of ATP translocases: inhibit ATP translocases
[1]
  progeny production (IFUs): decrease in IFUs produced
[2]
  growth of wild-type Chlamydia (secY vs rpp30 genome copies): decrease in the growth of wild-type Chlamydia
RsbU* mutant
  levels of RsbU* Chlamydia or their dispersion within the host cell: appeared to have no effect
[3]; 24 and 72 hours
  morphology by confocal microscopy: No obvious morphological abnormalities

## CCCCCCCc1cc(O)c2ccccc2[n+]1[O-] [HQNO, 2-heptyl-4-hydrosyquinoline N-oxide]
[4]
  inhibition of sodium-dependent NADH dehydrogenase: selectively inhibit
[1]
  progeny production (IFUs): decrease in the number of IFUs produced compared to the initial infection
[2]
  growth of wild-type Chlamydia (secY vs rpp30 genome copies): not statistically different from the RsbU* mutant growth at any time point; also recorded: marked reduction in growth
RsbU* mutant
  levels of RsbU* Chlamydia or their dispersion within the host cell: appeared to have no effect
[3]; 24 hours post-infection
  inclusion morphology by confocal microscopy: formed smaller inclusions and appear to contain fewer EBs
[3]; 72 hours post-infection
  inclusion morphology by confocal microscopy: inclusions that were grossly under-full
[5]
  growth of RsbU* mutant (secY vs rpp30 genome copies): does not have an additive effect on the growth defect

## O=C(O)CCC(=O)C(=O)O [alpha-ketoglutarate]
RsbU45–313 K140A/R134A
  Kd: 558 µM
RsbU45–313 [6]; read-out: KD (ITC), single trial, 30 μM protein, PBS, data not shown
  Kd: 25.8 µM
RsbU45–313 Q137A
  Kd: 548 µM
WT RsbU45–313
  SPR dose-dependent binding curves: show dose-dependent binding
  binding in initial SPR screening: binding was only observed
WT RsbU45–313; read-out: KD (estimated, steady state affinity), SPR, WT RsbU45–313, PBS
  Kd: 419 µM
RsbU45–313 R134A
  Kd: 526 µM
RsbU45–313 [7]; [8]
  DSF temperature shift: Significant stabilizing temperature shifts
RsbU45–313 K140A
  Kd: 597 µM

## O=C(O)CC(O)C(=O)O (stereo not shown) [malate]
RsbU45–313 [6]
  Kd: 22 µM
WT RsbU45–313
  SPR dose-dependent binding curves: show dose-dependent binding
  binding in initial SPR screening: binding was only observed
RsbU45–313 [7]; [8]
  DSF temperature shift: Significant stabilizing temperature shifts

## O=C(O)CC(=O)O [malonate]
WT RsbU45–313
  SPR dose-dependent binding curves: do not appear to be binding

## O=C(O)CC(=O)C(=O)O [oxaloacetate]
RsbU45–313 [6]
  Kd: 55.5 µM
WT RsbU45–313
  SPR dose-dependent binding curves: show dose-dependent binding
  binding in initial SPR screening: binding was only observed
RsbU45–313 [7]; highest ligand concentration tested, only in one of two biological replicates
  DSF temperature shift: significant positive temperature shift

## O=C(O)CCC(=O)O [succinate]
WT RsbU45–313
  SPR dose-dependent binding curves: do not appear to be binding

Source: article PMC7007330 (Molecular microbiology, 2019)
